Measured values from ChEMBL document CHEMBL1125273, “Synthesis and biological evaluation of quinocarcin derivatives: thioalkyl-substituted quinones and hydroquinones” (J Med Chem, 1991).
≈ marks a conversion by molar mass, not a printed value. Values belong to the molecule of their own block, whether it stands above or below them.

Legend:
[1] = Antitumor activity in vivo in CD2F1 mice measured in terms of percent increase in lifespan calculated at a dose of 6.25 mg/kg intraperitoneally on day one.; format: functional; conditions: Mus musculus, ip, route intraperitoneal
Outline: (§1)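 P388 lymphocytic leukemia cells (1×10^6) were implanted ip into CD2F1 mice (about 22 g), five mice per group. Drug was given ip from the day after implantation, either once (day 1) or daily on days 1–5. ILS = (T/C − 1) × 100, where T and C are the median survival times of treated and control mice.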

[2] = Ratio of the ILS tested compound/quinocarcin was determined in CD2F1 mice on days 1-5.; format: functional, Mus musculus
Outline: (§2)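 CD2F1 mice (5 per group) received 10^6 P388 cells ip. Drug was given ip on day 1 or on days 1–5. ILS was taken as (T/C − 1) × 100 from median survival times, and each compound's ILS was divided by the ILS of quinocarcin.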

Homo sapiens [3] = assay: Ratio of ILS tested compound/quinocarcin against human mammary carcinoma MX-1 cell line implanted subcutaneously in mice and the compound administered intravenously at a dose of 4.41 mg/kg on days 1-5.; format: functional; conditions: route intravenous
[4] = Antitumor activity in vivo in CD2F1 mice measured in terms of percent increase in lifespan calculated at a dose of 3.13 mg/kg intraperitoneally on days 1-5.; format: functional; conditions: Mus musculus, ip, route intraperitoneal; outline: as §1
Homo sapiens [5] = assay: Ratio of ILS tested compound/quinocarcin against human mammary carcinoma MX-1 cell line implanted subcutaneously in mice and the compound administered intravenously at a dose of 12.7 mg/kg on days 1-5.c means number of cured mice.; format: functional; conditions: route intravenous
[6] = Ratio of the ILS tested compound/quinocarcin was determined for day one in CD2F1 mice.; format: functional, Mus musculus; outline: as §2
CCRF S-180 [7] = assay: Ratio of ILS tested compound/quinocarcin against murine sarcoma S-180 tumor cell line implanted subcutaneously in mice and the compound administered intravenously at a dose of 6.25 mg/kg on days 1-5.; format: functional, Mus musculus; conditions: route intravenous
HeLa = assay: In vitro concentration required to inhibit the growth of HeLa S3 cells by 50%; format: functional, cell-based; conditions: Homo sapiens
Outline: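 HeLa S3 cells (5 × 10⁴) seeded in Eagle's MEM with 10% FBS and 0.06 mg/mL kanamycin; graded drug concentrations, diluted in growth medium, added 24 h after seeding. Incubated 72 h at 37 °C, humidified 5% CO₂. Monolayers then washed, detached with 0.05% trypsin/0.02% EDTA and counted electronically; IC50 taken as concentration giving 50% growth inhibition.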

[8] = Antitumor activity in vivo in CD2F1 mice measured in terms of percent increase in lifespan calculated at a dose of 50 mg/kg intraperitoneally on days 1-5.; format: functional; conditions: Mus musculus, ip, route intraperitoneal; outline: as §1
[9] = Antitumor activity in vivo in CD2F1 mice measured in terms of percent increase in lifespan calculated at a dose of 25 mg/kg intraperitoneally on day one.; format: functional; conditions: Mus musculus, ip, route intraperitoneal; outline: as §1
[10] = Antitumor activity in vivo in CD2F1 mice measured in terms of percent increase in lifespan calculated at a dose of 6.25 mg/kg intraperitoneally on days 1-5.; format: functional; conditions: Mus musculus, ip, route intraperitoneal; outline: as §1
[11] = Antitumor activity in vivo in CD2F1 mice measured in terms of percent increase in lifespan calculated at a dose of 12.5 mg/kg intraperitoneally on day one.; format: functional; conditions: Mus musculus, ip, route intraperitoneal; outline: as §1
Homo sapiens [12] = assay: Ratio of ILS tested compound/quinocarcin against human mammary carcinoma MX-1 cell line implanted subcutaneously in mice and the compound administered intravenously at a dose of 5.59 mg/kg on days 1-5.c means number of cured mice.; format: functional; conditions: route intravenous
CCRF S-180 [13] = assay: Ratio of ILS tested compound/quinocarcin against murine sarcoma S-180 tumor cell line implanted subcutaneously in mice and the compound administered intravenously at a dose of 10 mg/kg on days 1-5.; format: functional, Mus musculus; conditions: route intravenous
Co-3 = assay: Ratio of ILS tested compound/quinocarcin against Co-3 tumor cell line implanted subcutaneously in mice and the compound administered intravenously at a dose of 13.8 mg/kg on days 1-5.; format: functional, Homo sapiens; conditions: route intravenous
LC-06 cell line = assay: Ratio of ILS tested compound/quinocarcin against LC-06 cell lines implanted subcutaneously in mice and the compound administered intravenously at a dose of 5.59 mg/kg on days 1-5.; format: functional, Homo sapiens; conditions: route intravenous
[14] = Antitumor activity in vivo in CD2F1 mice measured in terms of percent increase in lifespan calculated at a dose of 5-10 mg/kg intraperitoneally on days 1-5.; format: functional, Mus musculus; outline: as §1
St-4 [15] = assay: Ratio of ILS tested compound/quinocarcin against St-4 tumor cell line implanted subcutaneously in mice and the compound administered intravenously at a dose of 13.8 mg/kg on days 1-5.; format: functional, Homo sapiens; conditions: route intravenous
St-4 [16] = assay: Ratio of ILS tested compound/quinocarcin against St-4 tumor cell line implanted subcutaneously in mice and the compound administered intravenously at a dose of 8.78 mg/kg on days 1-5.; format: functional, Homo sapiens; conditions: route intravenous
Homo sapiens [17] = assay: Ratio of ILS tested compound/quinocarcin against human mammary carcinoma MX-1 cell line implanted subcutaneously in mice and the compound administered intravenously at a dose of 4.41 mg/kg on days 1-5.c means number of cured mice.; format: functional; conditions: route intravenous

Compound: CSc1c(O)c2c(c(O)c1SC)[C@H](CO)N1C(C#N)[C@@H]3C[C@@H](C(=O)O)[C@H]([C@@H]1C2)N3C (stereo partly specified)
ILS at 6.25 mg/kg [1]: 47%
R [2]: 0.86
T/C (Homo sapiens [3]): 0.067
ILS at 3.13 mg/kg [4]: 92%
T/C (Homo sapiens [5]): 0
R [6]: 1.09
T/C (CCRF S-180 [7]): 0.4
IC50 (HeLa): 0.09 µg/mL (≈ 0.199 µM)

Compound: CCOC(=O)CSC1=C(SCC(=O)OCC)C(=O)C2=C(C[C@H]3[C@H]4[C@H](C(=O)O)C[C@@H](C(C#N)N3[C@H]2CO)N4C)C1=O (stereo partly specified)
IC50 (HeLa): 9.96 µg/mL (≈ 16.8 µM)
ILS at 50 mg/kg [8]: 30%

Compound: CCSC1=C(OC)C(=O)C2=C(C1=O)[C@H](CO)N1C(C#N)[C@@H]3C[C@@H](C(=O)O)[C@H]([C@@H]1C2)N3C (stereo partly specified)
R [2]: 0.76
ILS at 25 mg/kg [9]: 31%
ILS at 6.25 mg/kg [10]: 59%
R [6]: 0.72
IC50 (HeLa): 2.88 µg/mL (≈ 6.44 µM)

Compound: CN1[C@@H]2[C@H](C(=O)O)C[C@H]1C(C#N)N1[C@@H](CO)C3=C(C[C@@H]21)C(=O)C(SC(C)(C)C)=C(SC(C)(C)C)C3=O (stereo partly specified)
R [2]: 0.5
ILS at 3.13 mg/kg [4]: 46%
ILS at 25 mg/kg [9]: 48%
R [6]: 1.26
IC50 (HeLa): 0.004 µg/mL (≈ 0.00749 µM)

Compound: CCSC1=C(SCC)C(=O)C2=C(C[C@H]3[C@H]4[C@H](C(=O)O)C[C@@H](C(C#N)N3[C@H]2CO)N4C)C1=O (stereo partly specified)
ILS at 12.5 mg/kg [11]: 50%
R [2]: 0.42
ILS at 6.25 mg/kg [10]: 51%
R [6]: 1.16
IC50 (HeLa): 0.11 µg/mL (≈ 0.23 µM)

IC50 (HeLa): < 0.03 µg/mL
Compound: CCSc1c(O)c2c(c(O)c1SCC)[C@H](CO)N1C(C#N)[C@@H]3C[C@@H](C(=O)O)[C@H]([C@@H]1C2)N3C (stereo partly specified)

Compound: CN1[C@@H]2[C@H](C(=O)O)C[C@H]1C(C#N)N1[C@@H](CO)c3c(O)c(SCCO)c(SCCO)c(O)c3C[C@@H]21 (stereo partly specified)
ILS at 6.25 mg/kg [1]: 18%
R [2]: 0.39
ILS at 6.25 mg/kg [10]: 41%
R [6]: 0.44
IC50 (HeLa): 3.24 µg/mL (≈ 6.33 µM)

Compound: COc1cccc2c1[C@@H]1COC3[C@@H]4C[C@@H](C(=O)O)[C@H]([C@H](C2)N31)N4C (stereo partly specified)
T/C (Homo sapiens [12]): 0.01
ILS at 12.5 mg/kg [11]: 48%
R [2]: 1
T/C (CCRF S-180 [13]): 0.74
T/C (Co-3): 0.22
T/C (LC-06 cell line): 0.23
ILS [14]: 120%
T/C (St-4 [15]): 0.42
T/C (St-4 [16]): 0.55
R [6]: 1
T/C (Homo sapiens [17]): 0
IC50 (HeLa): 0.11 µg/mL (≈ 0.333 µM)

Compound: CSc1c(O)c2c(c(O)c1SC)[C@@H]1COC3[C@@H]4C[C@@H](C(=O)O)[C@H]([C@H](C2)N31)N4C (stereo partly specified)
ILS at 12.5 mg/kg [11]: 65%
R [2]: 0.57
ILS at 6.25 mg/kg [10]: 59%
R [6]: 1.51
IC50 (HeLa): 0.13 µg/mL (≈ 0.306 µM)

Compound: CCCSC1=C(SCCC)C(=O)C2=C(C[C@H]3[C@H]4[C@H](C(=O)O)C[C@@H](C5OC[C@@H]2N53)N4C)C1=O (stereo partly specified)
ILS at 12.5 mg/kg [11]: 58%
R [2]: 0.98
ILS at 6.25 mg/kg [10]: 86%
R [6]: 1.21
IC50 (HeLa): 0.03 µg/mL (≈ 0.0627 µM)

Compound: CN1[C@@H]2[C@H](C(=O)O)C[C@H]1C(C#N)N1[C@@H](CO)c3c(O)ccc(O)c3C[C@@H]21 (stereo partly specified)
ILS at 12.5 mg/kg [11]: 23%
ILS at 6.25 mg/kg [10]: 23%
IC50 (HeLa): 6.1 µg/mL (≈ 17 µM)
